Compounds with a hit are over-represented: about 2% of the library has one in this group of screens.
zVAD death inh = blocks zVAD induced death of L929 cells. 220,000 compounds, 0.38% hits. L929 zVAD necroptosis rescue, ATP luminescence, 24 h; with zVAD 60 µM. viability rescue, % at 10 µM. AID 1377;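 active = activation, scaled between plate controls, above about 75%, limit read from the data; inactive = activation under that limit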;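 also: 0% = zVAD with DMSO and 100% = DMSO alone without zVAD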
PfM18AAP inh-1 = PfM18AAP enzyme inhibition. recombinant PfM18AAP, H-Glu-NHMec fluorogenic cleavage. inhibition, % at 7.35 µM. 290,000 compounds, 1.2% hits. AID 1822;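 active = inhibition above the campaign mean inhibition over all tested compounds plus 3 SD, cut at about 28% in these data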;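 also: 0% = plate median of test compound wells and 100% = 2 mM ZnCl2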
RBBP9 inhibitor = blocks human serine hydrolase RBBP9; recombinant RBBP9, FP-Rh probe fluorescence polarization; 220,000 compounds, 0.2% hits; O75884; inhibition, % at 7.94 µM;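 active = inhibition above the campaign mean of all tested compounds plus 3 SD, cut at about 14% in these data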;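 also: plate controls were DMSO wells with RBBP9 for no effect and wells lacking RBBP9 protein for full effect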
Target sequence (O75884 whole entry, looked up): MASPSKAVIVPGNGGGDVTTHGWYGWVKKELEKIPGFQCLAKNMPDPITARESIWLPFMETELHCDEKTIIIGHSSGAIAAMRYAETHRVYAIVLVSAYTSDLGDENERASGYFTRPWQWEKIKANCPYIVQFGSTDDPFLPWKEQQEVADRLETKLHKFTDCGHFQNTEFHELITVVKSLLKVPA
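Controls: DMSO-treated enzyme wells and wells lacking RBBP9 | Material: RBBP9 protein | Technique: Fluorescence polarization | Replication: Single well per compound, no replicates | Buffer or medium: Tris-NaCl-Pluronic buffer, pH 8.0 | Timing: 30 min compound preincubation, 45 min probe labeling, 25 °C | Read-out basis: Percent inhibition from mP, scaled between DMSO and no-protein wells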
Hep lipid drop = modulators of hepatic lipid droplet formation; AML12 mouse hepatocytes, oleate lipid droplets, BODIPY imaging; inhibition, % at 6.5 µM; 240,000 compounds, 0.4% hits; AID 1656;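 active = lipid droplet intensity inhibited by at least 50%, with more than 500 cells counted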
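Technique: fluorescence imaging, 20x objective, two fields per well / Assay system: AML12 hepatocytes (mouse) / Measure: % inhibition of lipid droplet signal / Doses: 6.5 µM single-point dosing / Incubation: overnight exposure / Reagent: 100 µM oleic acid challenge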
TNF necrop inh = TNF-alpha cell death inhibition in Jurkat FADD-/- cells; Jurkat FADD-/- TNF necroptosis rescue, ATP luminescence, 24 h; 0 = TNF only, 100 = no-TNF cells; activation (protection from cell death), % at 10 µM; 220,000 compounds, 0.068% hits;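 active = activation, meaning protection from cell death, of at least 50% relative to plate controls; inactive = activation below 50%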;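 also: necroptosis triggered by 40 ng/mL TNF-alpha added together with compound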
Tb hexokinase = blocks Trypanosoma brucei hexokinase 1 activity; recombinant TbHK1, G6PDH-coupled NADH A340; inhibition, % at 10 µM; 220,000 compounds, 0.11% hits;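 active = inhibition of 50% or more in the single-dose primary screen; inactive = inhibition below 50%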
PfM18AAP inh-2 = confirmation of Plasmodium falciparum M18 aspartyl aminopeptidase inhibitors; shares compounds with PfM18AAP inh-1; recombinant PfM18AAP, H-Glu-NHMec fluorogenic cleavage; inhibition, % at 7.35 µM; 2,400 compounds, 28% hits; AID 2170;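 active = mean inhibition over replicate wells above the hit cutoff set for the earlier primary screen, cut at about 29% in these data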;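 also: 0% = median of test compound wells and 100% = 2 mM ZnCl2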
CTSL1 confirm = counter-screen for PFM18AAP inhibitors: confirmation of human cathepsin L inhibitors. shares compounds with PfM18AAP inh-1. purified cathepsin L1, Z-Leu-Arg-MCA fluorescence. inhibition, % at 5.96 µM. 2,400 tested, under 10 active;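 active = average inhibition across replicates above the hit cutoff set in the earlier primary screen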;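 also: 0% = median of test compound wells and 100% = Z-Phe-Ala-diazomethylketone 1 µM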
Target sequence (P07711 whole entry, looked up): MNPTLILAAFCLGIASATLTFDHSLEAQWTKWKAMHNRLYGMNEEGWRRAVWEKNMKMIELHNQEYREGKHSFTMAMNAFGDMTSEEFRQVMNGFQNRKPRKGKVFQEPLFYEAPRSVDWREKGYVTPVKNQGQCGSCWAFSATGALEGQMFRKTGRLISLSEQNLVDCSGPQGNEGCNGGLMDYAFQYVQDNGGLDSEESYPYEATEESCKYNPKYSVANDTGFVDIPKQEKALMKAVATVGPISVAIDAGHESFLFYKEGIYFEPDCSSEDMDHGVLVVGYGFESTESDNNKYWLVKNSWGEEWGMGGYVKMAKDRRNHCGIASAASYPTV
* hit, by the source's call.

How did S=c1[nH]nc(-c2ccccc2Cl)n1/N=C/C=C/c1ccco1 do in these assays?
zVAD death inh: 0; PfM18AAP inh-1: 22; RBBP9 inhibitor: -4; Hep lipid drop: 29; TNF necrop inh: -4; Tb hexokinase: -74

How did N#C/C(=C\c1ccc(-c2ccc([N+](=O)[O-])cc2)o1)C(=O)Nc1nc(-c2cccs2)cs1 do in these assays?
zVAD death inh: 4; PfM18AAP inh-1: 15; RBBP9 inhibitor: -5; Hep lipid drop: 18; TNF necrop inh: -3; Tb hexokinase: 2

How did Cc1c(NC(=O)CN2CCN(c3ccc(O)cc3)CC2)c(=O)n(-c2ccccc2)n1C do in these assays?
zVAD death inh: 0; PfM18AAP inh-1: 39*; RBBP9 inhibitor: -2; Hep lipid drop: -28; TNF necrop inh: -1; Tb hexokinase: 0; PfM18AAP inh-2: -24; CTSL1 confirm: 3

How did C=CCN1C=CC(=O)CC1 do in these assays?
zVAD death inh: 0; Hep lipid drop: 5; TNF necrop inh: 1; Tb hexokinase: -37

What do the screens show for `C=CCOC(=O)C1=C(C)NC(SCC(=O)Nc2nccs2)=C(C#N)C1c1ccc(Cl)cc1` (stereo unspecified)?
zVAD death inh: 1; PfM18AAP inh-1: -10; RBBP9 inhibitor: -8; TNF necrop inh: 2; Tb hexokinase: 1

How did COc1ccc(/C=N/Nc2ncnc3c2[nH]c2ccccc23)c(OC)c1OC do in these assays?
zVAD death inh: 70; PfM18AAP inh-1: 36*; RBBP9 inhibitor: -7; Hep lipid drop: -4; TNF necrop inh: 4; Tb hexokinase: -15; PfM18AAP inh-2: -28; CTSL1 confirm: 5

What do the screens show for `Cc1sc2ccccc2[n+]1CC(=O)c1ccccc1`?
PfM18AAP inh-1: 52*; Hep lipid drop: -14; PfM18AAP inh-2: 11; CTSL1 confirm: 0

What do the screens show for `Cn1cccc1/C=C1\SC(=S)N(NC(=O)c2ccccc2O)C1=O`?
zVAD death inh: 0; PfM18AAP inh-1: 5; RBBP9 inhibitor: 1; Hep lipid drop: -20; TNF necrop inh: 2; Tb hexokinase: 7

Results for CSC1=NS(=O)(=O)c2c(C)nn(C)c2S1 ?
zVAD death inh: 1; PfM18AAP inh-1: 57*; RBBP9 inhibitor: 3; Hep lipid drop: -8; TNF necrop inh: -8; Tb hexokinase: 0; PfM18AAP inh-2: -14; CTSL1 confirm: -6

How did O=C(c1cc(-c2cccc(Cl)c2)on1)N1CCOCC1 do in these assays?
PfM18AAP inh-1: 3; Hep lipid drop: -9

What do the screens show for `COc1cccc2sc3ccc(NCCC4CCCN4C)cc3c(=O)c12` (stereo unspecified)?
PfM18AAP inh-1: 33*; Hep lipid drop: 15; PfM18AAP inh-2: -45; CTSL1 confirm: -2

Results for CC[n+]1c(/C=C2/C=C(C)CC(C)C2)sc2ccccc21 (stereo unspecified) ?
zVAD death inh: -1; PfM18AAP inh-1: 21; RBBP9 inhibitor: -5; Hep lipid drop: -3; TNF necrop inh: -6; Tb hexokinase: -10

What do the screens show for `CCN1C/C(=C/c2ccc(OC)c(O)c2)C(=O)/C(=C/c2ccc(OC)c(O)c2)C1`?
zVAD death inh: 57; PfM18AAP inh-1: 13; RBBP9 inhibitor: 7; Hep lipid drop: 3; TNF necrop inh: -9; Tb hexokinase: -9

How did CNC(=S)NNc1nc(N2CCOCC2)nc(N2CCOCC2)n1 do in these assays?
zVAD death inh: 0; PfM18AAP inh-1: 41*; RBBP9 inhibitor: -13; Hep lipid drop: -1; TNF necrop inh: 2; Tb hexokinase: 10; PfM18AAP inh-2: 25; CTSL1 confirm: -3

How did CC(C)(C)C(=O)C(Oc1cccc2nonc12)n1cncn1 (stereo unspecified) do in these assays?
zVAD death inh: 0; PfM18AAP inh-1: 50*; RBBP9 inhibitor: -5; TNF necrop inh: 0; Tb hexokinase: 16; PfM18AAP inh-2: -34; CTSL1 confirm: 0

Results for CC(C)(C)c1ccc(O)c(N=Cc2cc(Br)ccc2O)c1 ?
zVAD death inh: 0; PfM18AAP inh-1: 56*; RBBP9 inhibitor: -5; Hep lipid drop: 23; TNF necrop inh: -5; Tb hexokinase: -5; PfM18AAP inh-2: 88*; CTSL1 confirm: -3

How did COc1cccc(C(=O)COC(=O)CCC(=O)c2ccccc2)c1 do in these assays?
PfM18AAP inh-1: -2; Hep lipid drop: 17

How did O=C(c1ccc(S(=O)(=O)N2CCOCC2)cc1)N1CCN(c2ccccc2F)CC1 do in these assays?
zVAD death inh: 0; PfM18AAP inh-1: 0; RBBP9 inhibitor: -1; Hep lipid drop: -2; TNF necrop inh: -1; Tb hexokinase: 1

What do the screens show for `CC1CCN(c2nc3ccc(C(=O)N4CCN(Cc5ccc6c(c5)OCO6)CC4)cc3s2)CC1`?
zVAD death inh: 2; PfM18AAP inh-1: -7; RBBP9 inhibitor: -3; TNF necrop inh: -6; Tb hexokinase: -19

What do the screens show for `O=C(Cc1ccccc1)Nc1nc(=O)c2ccccc2s1`?
zVAD death inh: 0; PfM18AAP inh-1: 40*; RBBP9 inhibitor: -8; TNF necrop inh: 2; Tb hexokinase: 0; PfM18AAP inh-2: -53; CTSL1 confirm: -11

How did COc1ccc(-n2c(O)c(/C=N/NS(=O)(=O)c3ccc(C)cc3)c3ccccc3c2=O)cc1OC do in these assays?
zVAD death inh: 2; PfM18AAP inh-1: 7; RBBP9 inhibitor: -2; Hep lipid drop: 5; TNF necrop inh: 0; Tb hexokinase: 2

Results for Cc1cc(SCC(=O)N/N=C/c2ccc(O)c(O)c2)c(C)cc1Br ?
zVAD death inh: 3; PfM18AAP inh-1: 54*; RBBP9 inhibitor: -7; Hep lipid drop: -2; TNF necrop inh: -9; Tb hexokinase: 0; PfM18AAP inh-2: 36*; CTSL1 confirm: -3

How did O=C(Nc1cccc(O)c1)c1cccc(NC(=O)c2cccs2)c1 do in these assays?
PfM18AAP inh-1: 6; Hep lipid drop: -4

What do the screens show for `Cc1c(Cl)cccc1NC(=O)Nn1cnnc1`?
PfM18AAP inh-1: 82*; Hep lipid drop: 4; PfM18AAP inh-2: 65*; CTSL1 confirm: 1

What do the screens show for `COc1c(C)cccc1C(=O)Nc1cc(-c2nn3c(C)nnc3s2)ccc1C`?
zVAD death inh: 0; PfM18AAP inh-1: 1; RBBP9 inhibitor: -3; TNF necrop inh: -6; Tb hexokinase: -5

How did Cc1cccc(C(=O)NNC(=O)C2CC2)c1 do in these assays?
PfM18AAP inh-1: 0; Hep lipid drop: 10
